The source made the active and inactive calls. No cut-off for these calls is given here.
What was measured:
PtK2 [1] = test: Induction of micronucleation in potoroo PtK2 cells at 10 uM after 7 hrs by flow cytometry; conditions: Potorous tridactylus
[2] = Induction of mitotic cell cycle arrest in human A2780AD cells assessed as accumulation of cells at S phase at 100 nM after 24 hrs by flow cytometry (Rvb= 16.2%); type: functional, A2780 ADR
[3] = Induction of micronucleation in potoroo PtK2 cells at 2 uM after 7 hrs by flow cytometry; type: functional, Potorous tridactylus
[4] = Displacement of [3H]paclitaxel from microtubule assessed as bound radioligand level at 20 uM treated after radioligand addition by competitive binding assay
[5] = Induction of mitotic cell cycle arrest in potoroo PtK2 cells assessed as accumulation of cells at SubG1 phase at 2 uM treated for 7 hrs, washed followed by 48 hrs incubation by flow cytometry (Rvb= 1.1%); type: functional, Potorous tridactylus
A2780 [6] = test: Induction of mitotic cell cycle arrest in human A2780 cells assessed as accumulation of cells at G1/G0 phase at 100 nM after 24 hrs by flow cytometry (Rvb= 60%); type: functional
[7] = Induction of mitotic cell cycle arrest in potoroo PtK2 cells assessed as accumulation at S phase at 100 nM after 24 hrs by flow cytometry (Rvb= 12%); type: functional, Potorous tridactylus
[8] = Induction of mitotic cell cycle arrest in potoroo PtK2 cells assessed as accumulation of cells at G2+M phase at 2 uM after 7 hrs by flow cytometry (Rvb= 22.1%); type: functional, Potorous tridactylus
PtK2 [9] = test: Induction of microtubule bundle formation in potoroo PtK2 cells at 5 uM treated for 7 hrs followed by compound washout measured after 48 hrs by flow cytometry; type: cell-based; conditions: Potorous tridactylus
[10] = Cytotoxicity against human A2780AD cells; type: functional, cell-based; conditions: A2780 ADR
PtK2 [11] = test: Induction of microtubule bundle formation in potoroo PtK2 cells at 5 uM after 7 hrs by flow cytometry; type: cell-based; conditions: Potorous tridactylus
PtK2 [12] = test: Induction of microtubule bundle formation in potoroo PtK2 cells at 2 uM treated for 7 hrs followed by compound washout measured after 48 hrs by flow cytometry; type: cell-based; conditions: Potorous tridactylus
[13] = Displacement of [3H]discodermolide from microtubule assessed as bound radioligand level at 20 uM treated after radioligand addition by competitive binding assay
[14] = Displacement of [3H]discodermolide from microtubule assessed as bound radioligand level at 20 uM treated before radioligand addition by competitive binding assay
[15] = Induction of mitotic cell cycle arrest in potoroo PtK2 cells assessed as accumulation of cells at SubG1 phase at 5 uM after 7 hrs by flow cytometry (Rvb= 2.4%); type: functional, Potorous tridactylus
[16] = Displacement of [3H]epothilone B from microtubule assessed as bound radioligand level at 20 uM treated after radioligand addition by competitive binding assay
[17] = Binding affinity to beta-tubulin 219-243 amino acid sequence by mass spectroscopy
Method in brief: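 Polymerized native microtubules (20 µM tubulin, 25 µM ligand, 30 min, 37 °C in GAB with 1 mM GTP) pelleted and washed, then digested with trypsin (2 h, 37 °C) or chymotrypsin (1 h, 25 °C). Peptides analysed by nano-HPLC triple-quadrupole MS with precursor ion scanning for the m/z 249.0 cyclostreptin fragment. Adduct stoichiometry taken from the 219–243 peptide signal.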

[18] = Induction of mitotic cell cycle arrest in human A2780AD cells assessed as accumulation of cells at SubG1 phase at 100 nM after 24 hrs by flow cytometry (Rvb= 4.1%); type: functional, A2780 ADR
Tubulin (Homo sapiens) = Tubulin (Homo sapiens) (UniProt P68371+Q9H4B7+P0DPH7+P68366+Q13509+Q71U36+P04350+Q3ZCM7+P07437+P68363+Q9BQE3+Q6PEY2+Q13885+Q9BVA1+Q9BUF5); test: Induction of covalent modification of tubulin at Thr220 and Asn228 in human A549 cells by HPLC analysis; type: cell-based
Method in brief: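 A549 monolayers exposed 24 h to 1 µM ligand or 0.1% DMSO. Tubulin purified from homogenate supernatant by one-step DEAE ion exchange (0.4 M KCl load, 0.8 M KCl elution) to 90% purity. Tryptic or chymotryptic digests analysed by HPLC-MRM with Q3 at m/z 249.0. Adduct fraction estimated from the areas of modified and unmodified peptide peaks.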

[19] = Induction of mitotic cell cycle arrest in potoroo PtK2 cells assessed as accumulation of cells at G1/G0 phase at 2 uM treated for 7 hrs, washed followed by 48 hrs incubation by flow cytometry (Rvb= 65.8%); type: functional, Potorous tridactylus
[20] = Induction of micronucleation in potoroo PtK2 cells at 5 uM after 7 hrs by flow cytometry; type: functional, Potorous tridactylus
[21] = Induction of mitotic cell cycle arrest in potoroo PtK2 cells assessed as accumulation at S phase at 2 uM treated for 7 hrs, washed followed by 16 hrs incubation by flow cytometry (Rvb= 16%); type: functional, Potorous tridactylus
[22] = Induction of mitotic cell cycle arrest in potoroo PtK2 cells assessed as accumulation of cells at SubG1 phase at 2 uM treated for 7 hrs, washed followed by 16 hrs incubation by flow cytometry (Rvb= 2%); type: functional, Potorous tridactylus
[23] = Induction of mitotic cell cycle arrest in human A2780AD cells assessed as accumulation of cells at G2+M phase at 100 nM after 24 hrs by flow cytometry (Rvb= 20.5%); type: functional, A2780 ADR
[24] = Displacement of [3H]epothilone B from microtubule assessed as bound radioligand level at 20 uM treated before radioligand addition by competitive binding assay
A2780 [25] = test: Cytotoxicity against human A2780 cells; type: functional, cell-based
[26] = Induction of micronucleation in potoroo PtK2 cells at 5 uM treated for 7 hrs followed by compound washout measured after 16 hrs by flow cytometry; type: functional, Potorous tridactylus
[27] = Induction of mitotic cell cycle arrest in potoroo PtK2 cells assessed as accumulation of cells at G2+M phase at 2 uM treated for 7 hrs, washed followed by 16 hrs incubation by flow cytometry (Rvb= 23%); type: functional, Potorous tridactylus
[28] = Induction of mitotic cell cycle arrest in potoroo PtK2 cells assessed as accumulation at S phase at 2 uM treated for 7 hrs, washed followed by 48 hrs incubation by flow cytometry (Rvb= 10.7%); type: functional, Potorous tridactylus
PtK2 [29] = test: Induction of micronucleation in potoroo PtK2 cells at 2 uM treated for 7 hrs followed by compound washout measured after 48 hrs by flow cytometry; type: functional, cell-based; conditions: Potorous tridactylus
[30] = Induction of mitotic cell cycle arrest in potoroo PtK2 cells assessed as accumulation of cells at G1/G0 phase at 100 nM after 24 hrs by flow cytometry (Rvb= 60.8%); type: functional, Potorous tridactylus
A2780 [31] = test: Induction of mitotic cell cycle arrest in human A2780 cells assessed as accumulation of cells at G2+M phase at 100 nM after 24 hrs by flow cytometry (Rvb= 20%); type: functional
A549 [32] = test: Induction of mitotic cell cycle arrest in human A549 cells assessed as accumulation of cells at G1/G0 phase at 100 nM after 24 hrs by flow cytometry (Rvb= 39.2%); type: functional
A549 [33] = test: Induction of mitotic cell cycle arrest in human A549 cells assessed as accumulation at S phase at 100 nM after 24 hrs by flow cytometry (Rvb= 16%); type: functional

CC1=C[C@H]2[C@@H](O)[C@H](C)[C@@H](O)[C@@H]2[C@H]2[C@@H]3C4=C5O[C@](C)(CC[C@@H](OC4=O)[C@H]5C)[C@@H]3C[C@@H]12 [CYCLOSTREPTIN]
Activity (PtK2 [1]): 4%
Activity [2]: 6%
Activity [3]: 4%
Activity [4]: 60%
Activity [5]: 7.1%
Activity (A2780 [6]): 12.1%
Activity [7]: 14.8%
Activity [8]: 32%
Activity (PtK2 [9]): Active
IC50 [10]: 51 nM
Activity (PtK2 [11]): 4%
Activity (PtK2 [12]): Active
Activity [13]: 96%
Activity [14]: 19%
Activity [15]: 2.3%
Activity [16]: 79%
Activity [17]: Active
Activity [18]: 16.4%
Activity (Tubulin (Homo sapiens)): Active
Activity [19]: 8.7%
Activity [20]: 4%
Activity [21]: 17%
Activity [22]: 3.5%
Activity [23]: 71%
Activity [24]: 12%
IC50 (A2780 [25]): 43.5 nM
Activity [26]: 70%
Activity [27]: 59%
Activity [28]: 10%
Activity (PtK2 [29]): Active
Activity [30]: 18.5%
Activity (A2780 [31]): 61%
Activity (A549 [32]): 4%
Activity (A549 [33]): 9%
